Results reported in PubChem BioAssay AID588478 (ICCB-Longwood Screening Facility, Harvard Medical School, 2011).
Hit rate of the full screen: of about 330,000 compounds, about 1,100 (0.33%) were called active.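 How the source made its calls: active means mean inhibition over replicate wells above about 20% (limit read from the data); inactive means the rest.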 The sample as a whole holds a higher share of actives than the screen did.

Biological target: Ubiquitin carboxyl-terminal hydrolase isozyme L5 (Homo sapiens) (UniProt Q9Y5K5)
Experiment: inhibitors of human UCH37 deubiquitinase, primary screen, biochemical, Ub-AMC cleavage, fluorescence (AID 588478);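 further: 0% = compound-free wells with enzyme and 100% = wells lacking proteasome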
Settings: purified proteasome/UCH37, Ub-AMC cleavage fluorescence; stronger effect = higher value; concentration not given here
Summary of the method: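 System: Proteasome-associated human UCH37 deubiquitinase; Input: 0.15 nM proteasome in added enzyme buffer; Also added: Ub-AMC substrate from 1 µM stock; Incubation: 30 min compound-proteasome preincubation then 25 min substrate reaction, room temperature; Detection: fluorescence, ex 355 nm, em 460 nm; Read-out: % inhibition of Ub-AMC cleavage fluorescence; Benchmarks: no-proteasome and no-compound wells.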

Chain of Ubiquitin carboxyl-terminal hydrolase isozyme L5 (Homo sapiens) (Q9Y5K5 whole entry, looked up): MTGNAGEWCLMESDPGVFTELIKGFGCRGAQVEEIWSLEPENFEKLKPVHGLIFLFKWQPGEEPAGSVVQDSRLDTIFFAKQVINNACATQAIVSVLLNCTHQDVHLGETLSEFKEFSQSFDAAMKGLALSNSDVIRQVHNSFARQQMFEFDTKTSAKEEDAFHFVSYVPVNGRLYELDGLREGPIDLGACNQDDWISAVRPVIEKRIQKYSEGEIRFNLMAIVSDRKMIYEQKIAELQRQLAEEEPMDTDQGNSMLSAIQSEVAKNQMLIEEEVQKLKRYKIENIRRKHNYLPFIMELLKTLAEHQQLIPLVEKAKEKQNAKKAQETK

SMILES	inhibition
CCOC(=O)N1CCN(C(=O)Cc2ccc(-n3c(=S)[nH]c4ccccc4c3=O)cc2)CC1	2.68% (inactive)
CC[n+]1cc(C)ccc1/C=C/c1ccc(N(C)C)cc1	20.6% (active)
N#CC(=NNc1cc(Cl)cc(Cl)c1)c1nnc2n1CCCCC2	3.3% (inactive)
C(=Nn1cnnc1)c1ccc(OCc2cccc3ccccc23)cc1	2.25% (inactive)
CC(C)(C)c1cc(=O)n2c(nc3ccccc32)[nH]1	-27.1% (inactive)
CC(=NNc1ccccc1)c1c(O)cc(C)oc1=O	2.24% (inactive)
CC(CC(C)(C)c1ccccc1)=NNS(=O)(=O)c1ccccc1	3.32% (inactive)
Cc1ccc2nc(C(Cl)(Cl)Cl)nc(NN=Cc3ccc([N+](=O)[O-])cc3)c2c1	-0.00251% (inactive)
COc1ccc(/C(O)=C2/C(=O)C(=O)N(CCCN(C)C)C2c2ccccc2)cc1OC (stereo unspecified)	8.49% (inactive)
N#Cc1c2c(c(-c3ccccc3)[nH]c1=O)CCCC2	-49.7% (inactive)
CC(=O)n1cc(C=NNC(=O)c2ccc(Cl)cc2)c2ccccc21	2.16% (inactive)
CC(C)(C)c1ccc(C=NNC(=S)Nc2cccnc2)cc1	2.4% (inactive)
COc1cc(C(C(=O)NC2CCCC2)N(C(=O)c2ccco2)c2ccccc2C(C)=O)cc(OC)c1OC (stereo unspecified)	4.15% (inactive)
O=C(CCCCO)CCCCCCCCC1NC(CO)C(O)C1O[C@@H]1OC(CO)C(O)C(O)C1O (stereo partly specified)	1.76% (inactive)
CCCCCCCNC(=O)C1(CC2CC(c3cccc(Br)c3)=NO2)CCN(C(=O)c2cc(OCC)c(OCC)c(OCC)c2)CC1 (stereo unspecified)	3.99% (inactive)
Oc1ccc(C=NNc2cccc3cccnc23)c(O)c1	1.33% (inactive)
CC(C)CC[n+]1ccn(C2=C([O-])c3ccccc3C(=O)/C2=N\S(=O)(=O)c2ccccc2)c1	32.4% (active)
O=C(O)c1cc(NN=Cc2ccncc2)ccc1Cl	14.4% (inactive)
O=c1ccc2c(-c3ccccc3S(=O)(=O)O)c3ccc(O)c(O)c3oc-2c1O	29% (active)
COc1ccc(NC(=O)ON=Cc2ccccc2)cc1	2.45% (inactive)
COc1ccc(C=NNC(=O)CSCC(=O)Nc2ccccc2)cc1	2.55% (inactive)
N#C/C(=C\c1ccc(O)c(O)c1)C(=O)NCc1ccccc1	4.82% (inactive)
Nc1c(Cl)cc(-c2csc(N3CCCC3c3nc4cc(Cl)c(Cl)cc4n3CCOCCO)n2)cc1Cl (stereo unspecified)	28% (active)
CCCC=NNc1nnc(Cc2ccc(OC)c(OC)c2)c(=O)[nH]1	2.12% (inactive)

SMILES	inhibition
COC(=O)Cc1cc(=O)[nH]c(N=C(N)Nc2ccc(C)cc2C)n1	-0.633% (inactive)
O=C1C(Cl)=C(Oc2ccccc2)C(=O)c2ccccc21	73.8% (active)
Cc1ccc(S(=O)(=O)N=C2C=C(Sc3ncn[nH]3)C(=O)c3ccccc32)cc1	63.7% (active)
Cc1cc(C)c[n+](-c2[nH]c(=O)sc2C=NNC([S-])=Nc2ccccc2)c1	23% (active)
O=C(NC1CCCC1)C(c1ccco1)N(C(=O)c1ccco1)c1ccc(F)cc1 (stereo unspecified)	1.87% (inactive)
Cc1cnc(NC(=O)c2ccccn2)s1	2.76% (inactive)
COC(=O)c1nn(-c2ccccc2)c(Sc2ccc(Cl)cc2)c1C=NO	-1.82% (inactive)
CCN(CC)CCn1c2ccc(Cl)cc2c2nc(C)sc21	7.52% (inactive)
CC(=NNC(=O)c1cccs1)c1ccc(NC(=O)COc2ccc(Cl)cc2)cc1	-42% (inactive)
O=C(Cc1cccs1)NN=Cc1ccc(O)cc1	1.44% (inactive)
CC(=O)OC[C@H]1O[C@@H](ON=C[C@@H](C)[C@H](OCc2ccccc2)C(C)C)[C@H](OC(C)=O)[C@@H](OC(C)=O)[C@@H]1OC(C)=O	1.03% (inactive)
COC(=O)NN=C(C)c1cccs1	2.45% (inactive)
CC1CCCN(C(=O)c2ccc3c(c2)C(=O)N(CCC2=CCCCC2)C3=O)C1 (stereo unspecified)	39.5% (active)
Cc1cnc(NC(=O)C2CCCC2)s1	31% (active)
C#CCOCCOCCOCCNc1nc(N2CCN(C(=O)[C@H](C(C)C)n3cc(CCO)nn3)CC2)nc(N2CCN(C(=O)[C@H](C(C)C)n3cc(CCO)nn3)CC2)n1	0.233% (inactive)
Cc1nnsc1C(=O)NN=Cc1ccccc1Cl	2.87% (inactive)
COc1ccc(C(=O)NCC(=O)NN=Cc2cn[nH]c2-c2ccccc2)cc1	1.68% (inactive)
COc1cc(NC(=O)COC(=O)c2ccc([N+](=O)[O-])s2)cc(OC)c1OC	70.6% (active)
N#CC(=C(O)CCl)c1nnc2n1CCCCC2	31.4% (active)
CCNC(=S)N=C(N)Nc1nc(C)c2cc(C)ccc2n1	6.4% (inactive)
CCOc1ccc(C=NNC(=O)CN2CCCCC2)cc1OCC	4.23% (inactive)
Cc1ccc(C=NNC(=O)c2cc([N+](=O)[O-])cc([N+](=O)[O-])c2)o1	5.25% (inactive)
CC(=NNC(=O)c1cccc(NN=C(C)c2ccco2)c1)c1ccco1	1.7% (inactive)
Cc1nnc(NN=Cc2ccccn2)[nH]c1=O	1.91% (inactive)

SMILES	inhibition
COC(=O)c1ccc(C=NOCC(=O)NC2CCCCCCC2)cc1	0.759% (inactive)
Cc1nc(NC(=O)C2CCCCC2)sc1C	1.92% (inactive)
CCCn1c(C2CCCN2c2nc(-c3ccc(C)cc3)cs2)nc2cc(Cl)c(N3CCCCC3)cc21 (stereo unspecified)	3.86% (inactive)
Cc1nn(-c2ccccc2)c(Cl)c1C=NO	1.54% (inactive)
C=CCc1c(C)nc(-c2ccccc2)nc1NN=C(C)c1ccc(N)cc1	5.32% (inactive)
Nc1nnnn1CC(=O)NN=Cc1cc([N+](=O)[O-])ccc1Cl	4.32% (inactive)
CN(C)/C=C(\C#N)C(=O)NN=Cc1ccccc1	6.55% (inactive)
Cn1c(=O)n(C)c2cc(C=Nn3cnnc3)ccc21	-35.7% (inactive)
CCOC(=O)N1CCN(C(=O)CNC(=O)Cc2ccc(Cl)cc2)CC1	33.3% (active)
O=c1[nH]n2c(=O)c3c([nH]c2c1N=Nc1ccccc1)CCC3	22.1% (active)
O=C(NC1CCCCC1)c1ccc(-c2ccc(Cl)cc2)o1	1.6% (inactive)
CC1(C)CC(=O)CC(=NNC(=O)c2ccc(-c3ccccc3)cc2)C1	3.09% (inactive)
O=C(CN1C(=O)c2ccccc2S1(=O)=O)NC1CCCCC1	0.614% (inactive)
COc1ccc(C(C)=NNC(=O)c2ccc(N(C)C)cc2)cc1	3.67% (inactive)
COCc1c(C)cc(C)c(C=NO)c1C	3.47% (inactive)
O=C(NC1CCCC1)C(c1ccc(N2CCOCC2)cc1)N(C(=O)c1ccco1)c1ccccc1F (stereo unspecified)	38.4% (active)
N#Cc1ccc(OCC(=O)NN=C2CC(c3ccccc3)Oc3ccccc32)cc1 (stereo unspecified)	6.87% (inactive)
CC(CC(=O)NCCc1ccccc1)=NNC(=O)COc1ccc(Br)cc1	3.08% (inactive)
COc1ccc(S(=O)(=O)NCCCc2ccccc2)cc1	4.02% (inactive)
CC(CC(=O)Nc1ccc(Cl)cc1Cl)=NNC(=O)c1ccncc1	0.597% (inactive)
COC(=O)[C@H](Cc1ccccc1)NC(=O)[C@@H]1C[C@H]1[C@@H](NC(=O)OCc1ccccc1)c1ccccc1	1.36% (inactive)
CC(C)(C)OC(=O)NCCC(=O)NN=Cc1ccc2nccnc2c1	3.74% (inactive)
CC(C)NC(=O)CC(=O)NN=Cc1ccccc1F	4.78% (inactive)
O=C(NC(Cc1c[nH]c2ccccc12)C(=O)NN=Cc1ccc(Br)cc1)c1cccs1 (stereo unspecified)	0.851% (inactive)

SMILES	inhibition
N#C/C(=C/c1ccc(N2CCOCC2)o1)C(=O)N1CCOCC1	33.4% (active)
O=C(OCC(=O)N1CCN(c2ccccc2)CC1)c1ccc([N+](=O)[O-])s1	61.3% (active)
O=C(CNC(=O)c1ccncc1)NN=Cc1cccc([N+](=O)[O-])c1	1.21% (inactive)
Cc1cc(C=NO)c(C)n1-c1ccccc1	-2.23% (inactive)
CCOC(=O)c1cc(C(C)=NOC(=O)c2ccc(C(C)(C)C)cc2)on1	4.76% (inactive)
O=C(NN=Cc1ccco1)c1cc(=O)[nH]c2ccccc12	7.58% (inactive)
C/C(C=NNC(=O)c1ccc2nc[nH]c2c1)=C/c1ccccc1	5.71% (inactive)
Cc1cc(C(=O)NN=C2CC(=O)CC(C)(C)C2)c2ccccc2n1	6.67% (inactive)
CCOC(=O)c1c(C)[nH]c2c1-c1ccccc1C(=O)C2=O	72.6% (active)
COC(=O)c1ccc(C=NNC(=O)CNc2cccc(C)c2)cc1	1.65% (inactive)
Cc1cccc(C(=O)ON=C(c2ccccc2)c2ccncc2)c1	3.58% (inactive)
O=C(O)C(c1ccccc1)N1C(=O)/C(=C\c2ccc(-c3cccc(Cl)c3)o2)SC1=S (stereo unspecified)	37.5% (active)
CCN(CC)C(=O)c1nc[nH]c1C(=O)N(C)Cc1ccccc1	26.1% (active)
CCC1SC(C)CC(=NNC(N)=O)C1C (stereo unspecified)	1.74% (inactive)
Cn1cc([N+](=O)[O-])c(C(=O)NN=Cc2ccc([N+](=O)[O-])cc2)n1	11.9% (inactive)
N#C/C(=C/c1ccc(N2CCCCC2)o1)C(=O)NCCc1c[nH]c2ccccc12	11.5% (inactive)
O=[N+]([O-])c1cc(S(=O)(=O)N2CCCC2)ccc1NN=Cc1cccnc1	3.11% (inactive)
O=C1/C(=C\Nc2ccccc2)CCN1c1ncccn1	21% (active)
COc1ccc(C=NNc2nncn2N)cc1Br	14.1% (inactive)
CCC(=NNC(=O)Nc1nonc1N)c1ccc(OC)c(OC)c1	2.18% (inactive)
O=c1[nH]c(CSc2ccccc2)nc2c1oc1ccccc12	3.26% (inactive)
Cc1cc(C)c(COc2ccc(C=Nn3c(C)n[nH]c3=S)cc2)c(C)c1	2.64% (inactive)
O=C(CC1OC(=O)c2ccccc21)NC1CCCCC1 (stereo unspecified)	26% (active)
CCCS(=O)(=O)N1CCC(C(=O)NCCCN(C)Cc2ccccc2)CC1	-3.1% (inactive)
